Measured values taken from the RNAGym collection of RNA variant scans (doi:10.1101/gad.245936.114).
This sample holds only a part of the variants without activity.

B1: tRNA (parent)
chain: CUCUCGGUAGCCAAGUUGGUUUAAGGCGCAAGACUUUAAUUUAUCACUACGAAAUCUUGAGAUCGGGCGUUCGACUCGCCCCCGGGAGAUUUUUUCCUCGAGCAA

Variants of: B1
Experiment: nonsense suppression (GFP-seq) (ratio to wild type); higher = more function; SUP4oc tRNA, yeast GFP reporter sort-seq
How it was run: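 To measure nonsense suppression, tRNA variants from a library carrying ~3% random mutations were integrated into the yeast genome alongside RFP and a GFP ochre reporter under galactose control. Growth took place in raffinose/galactose medium supplemented with 80 mg/L adenine, followed by sorting into GFP/RFP bins and Illumina sequencing of each bin (phred ≥30). For each variant with ≥100 reads and ≥30 cells, the bin median GFP/RFP values were weighted by its estimated cell share per bin and referenced to the unmutated parent tRNA.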

| Variant | nonsense suppression |
| --- | --- |
| CUCUCGGUAGCCAAGUUGGUUUAAUGCGCAAGACUUUAAUUUAUCACUACGAAAUCUUGAGAGCGGGCGUUCGACUCGCCCCCGGGAGAUUUUUUCCUCGAGCAA [G25U U63G] | 0.0371 |
| CUCUCGGUAGCCAAGUUGGUAUAAGGCGCAAGACUUUAAUUUAUCACUACGAAAUCUUGAGAUCGGGCGUUCGACUCGCCCCCGGGGGAUUUUUUCCUCGAGCAA [U21A A87G] | 0.493 |
| CUCUCGGUAGCCAAGUUGGUUUAAGGCGCUAGACUUUAAUUUAUCACUACGAAAUCUUGUGAUCGGGUGUUCGACUCGCCCCCGGGAGAUUUUUUCCUCGAGCAA [A30U A60U C68U] | 0.0354 |
| CUCUCGGUAGCCAAGUUGGUCUAAGGCGCAAGACUUUAAUUUAUCACUACGAAAUCUUGAGAUCGGGCGUUCGACUCGCCCUCGGGAGAUUUUUUCCUCGAGCAA [U21C C82U] | 1.15 |
| CGCUCGGUAGCCAAGUUGGUUUAAGGCGCAAGACUUUAAUUUAUCACUACGAAACCUUGAGAUCGGGCGUUCGACUCGCCCCCGGGAGAUUUUUUCCUCGAGCAA [U2G U55C] | 0.053 |
| CUCUCGGUAGCCAAGUUGGUUUAAGCCGCAAGACUUUAAUUUAUCACUACGAAACCUUGAGAUCGGGCGUUCGACUCGCCCCCGGGAGAUUUUUUCCUCGAGCAA [G26C U55C] | 0.0525 |
| CUCUCGGUACCCAAGUUGGUUUAAGGCGGAAGACUUUAAUUUAUCACUACGAAAUCUUGAGAUCGGGCGUUCGACUCGUCCCCGGGAGAUUUUUUCCUCGAGCAA [G10C C29G C79U] | ≤ 0.026 |
| CUCUCGGUAGUCAAGUUGGUUUAUGGCGCAAGACUUUAAUUUAUCACUACGAAAUCUUGAGAUCGGGCGUUCGACUCGCCCCCGGGAGAUUUUUUCCUCGAGCAA [C11U A24U] | 0.031 |
| CUCGCGGAAGCCAAGUUGGUUUAAGGCGCAAGACUUUAAUUUAUCACUACGAAAUCUUGAGAUCGGGCGUUCGACUCGCCCCCGGGAGAUUUUUUCCUCGAGCAA [U4G U8A] | ≤ 0.026 |
| CUCUCGGUAGCUCAGUUGGAUUAAGGCGCAAGACUUUAAUUUAUCACUACGAAAUCUUGAGAUCGGGCGUUCGACUCGCCCCCGGGAGAUUUUUUCCUCGAGCAA [C12U A13C U20A] | ≤ 0.026 |
| CUGUCGGUAGCCAAGUUGGUUUGAGGUGCAAGACUUUAAUUUAUCACUACGAAAUCUUGAGAUCGGGCGUUCGACUCGCCACAGGAAGAUUUUUUCCUCGAGCAA [C3G A23G C27U C81A C83A G86A] | ≤ 0.026 |
| CUCUCGGUAGUCAAGUUGGUUUAGGCCGCAAGACUUUAAUUUAUCACUACGAAAUCUUGAGAUCGGGCGUACGACUCGCCCCCGGGAGAUUUUUUCCUCGAGCAA [C11U A24G G26C U71A] | ≤ 0.026 |
| CUCUCGGUAUCCAUGUUGGUUUAAGGCGCAAGACUUUAAUUUAUCACUACGAAAUCUUGAGAUCGGGCGUUCGACUCGCCCCCGGGAGAUUUUUUCCUCGAGCAA [G10U A14U] | 0.19 |
| CUCUCGGUAGCCACGUUGGUUUAAGGCGCAGGACUUUAAUUUAUCACUACGAAAUCUUGAGAUCGGGCGUUCGUCUCGCGCCCGGGAGAUUUUUUCCUCGAGCAA [A14C A31G A74U C80G] | ≤ 0.026 |
| CUCUCGGUAGCCAAGUUGGUUUAAGGCGCAGGACUUUAAUUUAUCACUACGAAAUCCUGAGAUCGGGCGUUCGACUCACCCCCGGAAGAUUUUUUCCUCGAGCAA [A31G U57C G78A G86A] | ≤ 0.026 |
| CUCUCGGUAGCCAAGUUGGUUUAAGGCGCAAGACUUUAAUUUAUCACUACGAAAUCUUGAGAUCGGGCGUUCGAAUCGCCCCCGGGGGAUUUUUUCCUCGAGCAA [C75A A87G] | 0.839 |
| CUCUCGGUAGCCAAGUUGGUUUAAGGCGCAAGACUUUAAUUUAUCACUACGAACUCUUGAAAUCGGGCGUUCGACUCGCCCCCGGGAGAUUUUUUCCUCGAGCAA [A54C G61A] | 0.334 |
| CUCUCGGUAGCCAAGUUGGUUUAAGGCGCAAGACUUUAAUUUAUCACUACGAAAUCUUGAGAUCGGGCGUUCGACUCUCCCCAGGGAGAUUUUUUCCUCGAGCAA [G78U C83A] | 0.0425 |
| CUCUCGGUAGCCAAGUUGGUUUACGGCGCAAGACUUUAAUUUAUCACUACGAAAUCUUGCGAUCGGGCGUUCGACUCGCCCCCGGGAGAUUUUUUCCUCGAGCAA [A24C A60C] | 0.0269 |
| CUCUCGGUAGCCUAGUUGGUAUAAGGCGCAAGACUUUAAUUUAUCACUACGAAAUCUUGAGAUCGGGCGUUCGACUCGCCCCCGGGAGAUUUUUUCCUCGAGCAA [A13U U21A] | 0.803 |
| CUCUCGGUAGCCAAGAUGGUUUAAGGCGCAAGACUUUAAUUUAUCACUACGAAAUCUUGAGAUCGGGCGUUCGACCCGCCCCCGGGAGAUUUUUUCCUCGAGCAA [U16A U76C] | 1.19 |
| CUCUCGGUAGCCAAGUUGGUUUAAGGCGCAAGCCUUUAAUUUAUCACUACGAAAUCGUGAGAUGGGGCGUUCGACUCGCCCCCGGGAGAUUUUUUCCUCGAGCAA [A33C U57G C64G] | ≤ 0.026 |
| CUCUCGGUAGCCAAGUUGGUUUAAGGCGCAAGACUUUAAUUUAUCACUACGAAAUCUUGAGAUCGGGCGUUCGACUCGCCCCCGGCGGAUUUUUUCCUCGAGCAA [G86C A87G] | 0.0881 |
| CUCUCAGUAGCCAAGUUGGUUUAAGGCGCACGACUUUAAUUUAUCACUACGAAAUCUUGCGAUCGGGCGUUAGACUCGCCCCCGGAAGAUUUUUUCCUCGAGCAA [G6A A31C A60C C72A G86A] | ≤ 0.026 |
| CUCUCGGUAGCCAAGUUGGUUUAUGGCGCAAGACUUUAAUUUAUCACUACGAAAUCUUGAGGUCGGGCGUUCGACUCGCCCCCGGGAGAUUUUUUCCUCGAGCAA [A24U A62G] | 0.0414 |
| CUCUCGGUAGCCAAGGUGGUUUAAGGCGCAAGACUUUAAUUUAUCACUACGAAAUCUUGAGAACGGGCGUUCGACUCGCCCCCGGGAGAUUUUUUCCUCGAGCAA [U16G U63A] | 1.09 |
| UUCUCGGUAGCCAAGUUGGUUUAAGGCGCAAGACUUUAAUUUAUCACUACGAAAUAUUGAGAUCGGGCGUUCGACCCGCCCCCGGGAGAUUUUUUCCUCGAGCAA [C1U C56A U76C] | ≤ 0.026 |
